assay: Toxicity liver stage against HepG2, at 10uM; type: cell-based; set-up: test concentration 10 uM, cell line HepG2-A16-CD81EGFP; settings: human, HepG2-A16-CD81EGFP cells; read-out: INHIBITION
How it was run: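 Uninfected HepG2-A16-CD81EGFP cells, 3 × 10^3 per well, 1536-well, plated on prespotted compound at 10 μM final, parasite-free screening media added to match infected plates; puromycin 10 μM positive, DMSO 0.5% negative; run in parallel with 48 h PbLuc assay at 37 °C, 5% CO2; viability by CellTiter-Glo luminescence, normalized to controls.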

Row | Structure (SMILES) | cytotoxicity at 10 µM [%]
1 | CC(C)CN1C[C@H](COCc2ccccc2)Oc2ncccc2C1=O | -57.4
2 | CNC(=O)[C@@H]1[C@@H](c2ccccc2)CN2CCN(Cc3ccccn3)C[C@H]12 | 8.76
3 | COC1CN(C(=O)NCC(N)=O)CCC(=O)N(C)c2ccccc21 (stereo not given) | -3.84
4 | O=C(CCN1C(=O)CC2(CCCC2)C1=O)NCCc1nccs1 | 2.86
5 | CCCc1nnsc1C(=O)NCC(O)c1cccs1 (stereo not given) | 4.15
6 | O=S(=O)(NCC1(O)CCOCC1)c1ccccc1Br | -5.93
7 | Cn1cc(C(=O)Nc2ccc3c(c2)N(C(=O)c2ccco2)CC3)nn1 | 0.529
8 | O=C(C1CCCCC1)N1CCO[C@@H]2CNC[C@@H]21 | 8.82
9 | O=C(c1cc(-c2ccn(CC3CC3)n2)n2ccccc12)N1CCCO1 | 5.07
10 | CNC(=O)c1cnc2n1CCN(C(=O)Cc1ccccn1)C2 | 6.68
11 | CCN(C)c1ncnc2c1CCN(C(=O)[C@H]1CCCO1)CC2 | 3.38
12 | O=C(c1ccccc1-n1cnnn1)N1CCC2(CC1)OCCO2 | 1.5
13 | Cn1c(=O)[nH]c(=O)n2c(CC(=O)Nc3ccc(Cl)c(Cl)c3)cnc12 | 3.82
14 | CCC(CC)C(=O)NCc1cnn(CC)c1 | 7.19
15 | Cn1cc(-c2cc(C(F)(F)F)nn2CCC#N)cn1 | 6.5
16 | CCS(=O)(=O)N1CCCCC1c1nc(C)no1 (stereo not given) | 7.03
17 | CC(C)n1cc(N2CC(C(=O)N3CCCC3)CC2=O)cn1 (stereo not given) | 3.79
18 | CC(C(=O)NCCCn1ccnc1)n1cc(Br)cn1 (stereo not given) | -13.8
19 | CCCn1nc(C)c(-c2cncn2CC2(N(C)C)CCC(C)CC2)c1C (stereo not given) | 9.35
20 | Cc1nc(N)ncc1C(=O)N1CCCC1(C)C(=O)N(C)C (stereo not given) | 10.2
21 | CC(=O)Nc1nc(SCc2ccc3c(c2)OCO3)ns1 | -8.98
22 | Cc1ncncc1C(=O)N1CCOC(C(=O)NC2CCCC2)C1 (stereo not given) | -4.23
23 | Cc1cc(C)nc(C2CCCN2C(=O)c2coc(C)n2)n1 (stereo not given) | 6.93
24 | Nc1nccc(C2CCN(CC3CC3)C2)n1 (stereo not given) | 8.54
25 | O=C1Nc2ccccc2CNC12CCN(CC1CC1)CC2 | 6.03
26 | COc1ccc(Cn2cc(C(C)O)nn2)cc1 (stereo not given) | 16.9
27 | Cc1nnc(CSc2ccccn2)o1 | 14.3
28 | CC(C)c1nnc2n1CCN(C(C(N)=O)c1ccc(F)cc1)C2 (stereo not given) | 1.54

Row | Structure (SMILES) | cytotoxicity at 10 µM [%]
29 | COCCC(=O)N1CCC(NC(=O)c2cscc2C)CC1 | -14.2
30 | O=C1CCC(=O)N1CCn1nnc(-c2ccc(Br)cc2)n1 | 4.26
31 | O=C(CS(=O)(=O)Cc1cccc(Br)c1)Nc1cn[nH]c1 | 0.575
32 | CC(C)(C)c1nc2cc(NC(=O)Cn3ccc(=O)[nH]c3=O)ccc2o1 | -7.07
33 | CCC(C)(C)NC(=O)COC(=O)c1cc(C)ccc1NC(=O)N(C)C | 1.12
34 | Cc1noc(C)c1CNC(C)c1ccc(S(=O)(=O)N(C)C)cc1 (stereo not given) | 2.47
35 | CN(C)c1cc2c(nn1)CCN(C(=O)C1COc3ccccc3C1)C2 (stereo not given) | 14.3
36 | Cc1noc(C)c1CCC(=O)N1CCCC(n2ccnc2C)C1 (stereo not given) | 10.9
37 | COc1cc2c(cc1OC)CCN(C(=O)Cn1nc(C)cc1C)CC2 | 2.63
38 | CC1CCCCN1Cc1nc(Cc2ccccc2)no1 (stereo not given) | 4.61
39 | O=C(NCC1(C(=O)O)CCC1)c1nnn(-c2ccc(F)cc2)c1C1CC1 | -14.8
40 | COc1c(CNC2CCOc3c(F)cccc32)c(C)nn1C (stereo not given) | 7.5
41 | Cc1oc(-c2ccsc2)nc1CC(=O)NCC(C)(C)CN(C)C | -5.81
42 | O=C(COc1cccc2c1CCC2=O)NCC(F)(F)F | -8.74
43 | CCn1cnnc1C1CCN(C(=O)c2cccc(-n3cccc3)c2)CC1 | 4.56
44 | COCc1csc(NC(=O)NCc2ccsc2)n1 | 4.53
45 | Cc1cc(NCC(=O)N(C)C)c(C(N)=O)cc1F | -2.64
46 | NC(=O)C1CCCN1C1CCN(C(=O)c2ccc3c(c2)OCO3)CC1 (stereo not given) | 1.59
47 | CCCc1cc(C(=O)Nc2nc(SC)ns2)[nH]n1 | -19.3
48 | CCOc1cccc(CCNC(=O)Cc2ccccc2O)n1 | -2.55
49 | CN(C)C(=O)CNC(CC(F)(F)F)c1ccc(Cl)cc1 (stereo not given) | -3.53
50 | COCCNC(=O)NC1(c2ccccc2F)CC1 | -0.421
51 | Cc1nc(CNC(=O)Nc2c(C)n[nH]c2C)cs1 | 3.51
52 | CC(NC(=O)Cn1cccn1)c1cccnc1 (stereo not given) | 15.9
53 | COCCC(=O)N1CCc2cc(Cl)cc(Cl)c2C1 | -13.1
54 | COC(=O)CCNC(=O)c1ccoc1CN1c2ccccc2CC1C (stereo not given) | -9.23
55 | Cc1nc(C)c2c(n1)CCN(C(=O)CC1CC1)CC2 | 2.34

Source: ChEMBL document CHEMBL4513216, “Probing the Open Global Health Chemical Diversity Library for Multistage-Active Starting Points for Next-Generation Antimalarials” (ACS Infect Dis, 2020)
